Results published in ChEMBL document CHEMBL1158785, “Polyoxygenated steroids from the gorgonian Isis hippuris” (J Nat Prod, 2005).
≈ marks a conversion by molar mass, not a printed value.

Experiments:
HepG2 = experiment: Cytotoxicity against human HepG2 cells after 3 days by MTT assay; format: functional, cell-based; settings: HepG2, 72 h
Outline: (§1)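 Freshly trypsinized cells seeded at 5000-10 000 per well, compounds added from DMSO-diluted stock; 3 days culture. Attached cells then given MTT (0.5 mg/mL, 1 h), formazan dissolved in DMSO, absorbance read at 550 nm. IC50 taken as concentration reducing cell growth by 50%.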

MDA-MB-231 = experiment: Cytotoxicity against human MDA-MB-231 cells after 3 days by MTT assay; format: functional, cell-based; settings: MDA-MB-231, 72 h; outline: as §1
MCF7 = experiment: Cytotoxicity against human MCF7 cells after 3 days by MTT assay; format: functional, cell-based; settings: MCF7, 72 h; outline: as §1
[1] = Cytotoxicity against human Hep3B cells after 3 days by MTT assay; format: functional, cell-based, Hep 3B2; settings: 72 h; outline: as §1

Structure (SMILES)	IC50 (HepG2)	IC50 (MDA-MB-231)	IC50 (MCF7)	IC50 [1]
CC(=O)O[C@H]1C[C@@H]2CC[C@@H]3[C@H]([C@@H]4C[C@]56[C@H](O4)O[C@]4(C)[C@H]5[C@H](C[C@@H]36)O[C@]43C[C@H](C)C(C)(C)O3)[C@@]2(C)C[C@H]1OC(C)=O	> 20 µg/mL	> 20 µg/mL	> 20 µg/mL	–
C[C@H]1C[C@]2(O[C@H]3C[C@H]4[C@@H]5CC[C@H]6C[C@H](O)[C@H](O)C[C@]6(C)[C@H]5[C@@H](O)C[C@]4(C)[C@H]3[C@@]2(C)O)OC1(C)C	0.62 µg/mL (≈ 1.3 µM)	0.75 µg/mL (≈ 1.57 µM)	0.59 µg/mL (≈ 1.23 µM)	0.77 µg/mL (≈ 1.61 µM)
CC(=O)O[C@H]1C[C@@H]2CC[C@@H]3[C@H]([C@@H](O)C[C@@]4(C)[C@H]3C[C@@H]3O[C@@]5(C[C@H](C)C(C)(C)O5)[C@](C)(O)[C@@H]34)[C@@]2(C)C[C@H]1O	0.72 µg/mL (≈ 1.38 µM)	0.21 µg/mL (≈ 0.403 µM)	1.07 µg/mL (≈ 2.05 µM)	0.46 µg/mL (≈ 0.883 µM)
CC(=O)O[C@@H]1CC[C@@]2(C)[C@@H](CC[C@@H]3[C@@H]2[C@@H](O)C[C@]24[C@H](O)O[C@]5(C)[C@H]2[C@H](C[C@@H]34)O[C@]52C[C@H](C)C(C)(C)O2)C1 [HIPPURISTANOHEMIACETAL]	> 20 µg/mL	> 20 µg/mL	12.7 µg/mL (≈ 24.5 µM)	–
C[C@H]1C[C@]2(O[C@H]3C[C@H]4[C@@H]5CC[C@H]6C[C@H](O)CC[C@]6(C)[C@H]5[C@@H](O)C[C@]4(C)[C@H]3[C@@]2(C)O)OC1(C)C [EPIHIPPURISTANOL]	0.08 µg/mL (≈ 0.173 µM)	0.13 µg/mL (≈ 0.281 µM)	0.2 µg/mL (≈ 0.432 µM)	0.1 µg/mL (≈ 0.216 µM)
CC(=O)O[C@@H]1C[C@@]2(C)[C@@H](CC[C@@H]3[C@@H]2[C@@H](O)C[C@@]2(C)[C@H]3C[C@@H]3O[C@@]4(C[C@H](C)C(C)(C)O4)[C@](C)(O)[C@@H]32)C[C@@H]1O	0.56 µg/mL (≈ 1.08 µM)	0.41 µg/mL (≈ 0.787 µM)	0.53 µg/mL (≈ 1.02 µM)	0.1 µg/mL (≈ 0.192 µM)
CC(=O)O[C@H]1C[C@@H]2CC[C@@H]3[C@H]([C@@H](O)C[C@]45C(=O)O[C@]6(C)[C@H]4[C@H](C[C@@H]35)O[C@]63C[C@H](C)C(C)(C)O3)[C@@]2(C)C[C@H]1OC(C)=O	> 20 µg/mL	> 20 µg/mL	19.6 µg/mL (≈ 34.1 µM)	–
CC(=O)O[C@@H]1C[C@@]2(C)[C@@H](CC[C@@H]3[C@@H]2[C@@H](O)C[C@@]2(C)[C@H]3C[C@@H]3O[C@]4(C[C@H](C)C(C)(C)O4)[C@](C)(O)[C@@H]32)C[C@@H]1O [EPIHIPPURIN 1]	4.64 µg/mL (≈ 8.91 µM)	2.64 µg/mL (≈ 5.07 µM)	4.54 µg/mL (≈ 8.72 µM)	0.68 µg/mL (≈ 1.31 µM)
CC(=O)O[C@H]1C[C@@H]2CC[C@@H]3[C@H]([C@@H](O)C[C@]45[C@H](O)O[C@]6(C)[C@H]4[C@H](C[C@@H]35)O[C@]63C[C@H](C)C(C)(C)O3)[C@@]2(C)C[C@H]1OC(C)=O	> 20 µg/mL	> 20 µg/mL	11.4 µg/mL (≈ 19.7 µM)	–
C[C@H]1C[C@]2(O[C@H]3C[C@H]4[C@@H]5CC[C@H]6C[C@H](O)[C@H](O)C[C@]6(C)[C@H]5[C@@H](O)C[C@@]45C(=O)O[C@]2(C)[C@@H]35)OC1(C)C	> 30 µg/mL	> 30 µg/mL	> 30 µg/mL	23.8 µg/mL (≈ 48.6 µM)
CC(=O)O[C@@H]1CC[C@@]2(C)[C@@H](CC[C@@H]3[C@@H]2[C@@H]2C[C@]45[C@H](O2)O[C@]2(C)[C@H]4[C@H](C[C@@H]35)O[C@]23C[C@H](C)C(C)(C)O3)C1	> 20 µg/mL	> 20 µg/mL	> 20 µg/mL	–
CC(=O)O[C@@H]1CC[C@@]2(C)[C@@H](CC[C@@H]3[C@@H]2[C@@H](O)C[C@]24C(=O)O[C@]5(C)[C@H]2[C@H](C[C@@H]34)O[C@]52C[C@H](C)C(C)(C)O2)C1	> 20 µg/mL	> 20 µg/mL	> 20 µg/mL	–
C[C@H]1C[C@]2(O[C@H]3C[C@H]4[C@@H]5CC[C@H]6C[C@H](O)CC[C@]6(C)[C@H]5[C@@H](O)C[C@@]45C(=O)O[C@]2(C)[C@@H]35)OC1(C)C	> 20 µg/mL	> 20 µg/mL	> 20 µg/mL	–
CC(=O)O[C@@H]1C[C@@]2(C)[C@@H](CC[C@@H]3[C@@H]2[C@@H](O)C[C@]24C(=O)O[C@]5(C)[C@H]2[C@H](C[C@@H]34)O[C@]52C[C@H](C)C(C)(C)O2)C[C@@H]1O	27.6 µg/mL (≈ 51.8 µM)	> 30 µg/mL	> 30 µg/mL	> 30 µg/mL
CC(=O)O[C@H]1C[C@@H]2CC[C@@H]3[C@H]([C@@H](O)C[C@@]4(C)[C@H]3C[C@@H]3O[C@]5(C[C@H](C)C(C)(C)O5)[C@](C)(O)[C@@H]34)[C@@]2(C)C[C@H]1O	2.06 µg/mL (≈ 3.96 µM)	0.74 µg/mL (≈ 1.42 µM)	2.41 µg/mL (≈ 4.63 µM)	1.46 µg/mL (≈ 2.8 µM)
